# The full list was thinned out, with hits kept by preference.
# T cruzi growth-1 = inhibitors of T. cruzi proliferation; AID 624255; 77,000 tested, 5.9% active; inhibition, % at 8.34 µM; T. cruzi beta-gal in NIH3T3, GalScreen luminescence, 90 h;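 active = mean inhibition above about 93%, with at least 55% of replicates each passing it, limit read from the data, passing the limit was not always enough; inconclusive = only one of those two conditions holds; inactive = neither condition holds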
# IDH1 mut inh = IDH1 R132H (human) inhibition | inhibition, % at 10 µM | O75874 | IDH1 R132H reductase, diaphorase/resazurin fluorescence, 60 min | 70,000 tested, 0.18% active; in the data active = inhibition above about 34%; inconclusive = no clear call, values can overlap the other calls; inactive = below about 11%;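 also: 0% = DMSO and 100% = no enzyme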
# Target sequence (O75874 whole entry R132H): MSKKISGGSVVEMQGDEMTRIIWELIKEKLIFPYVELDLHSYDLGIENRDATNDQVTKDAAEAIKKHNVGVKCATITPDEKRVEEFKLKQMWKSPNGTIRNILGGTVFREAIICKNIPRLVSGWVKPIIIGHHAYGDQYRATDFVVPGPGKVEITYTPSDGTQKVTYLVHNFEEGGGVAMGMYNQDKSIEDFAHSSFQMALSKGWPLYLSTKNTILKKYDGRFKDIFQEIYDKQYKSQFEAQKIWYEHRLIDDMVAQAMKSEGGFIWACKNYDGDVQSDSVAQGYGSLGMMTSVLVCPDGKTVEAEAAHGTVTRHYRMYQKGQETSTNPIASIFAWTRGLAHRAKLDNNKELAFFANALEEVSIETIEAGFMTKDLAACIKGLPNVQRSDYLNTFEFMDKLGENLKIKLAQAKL
# GASC1 inh = inhibitors of human demethylase GASC-1 KDM4C. AID 720574. inhibition, % at 12.5 µM. 96,000 tested, 0.15% active. GST-KDM4C 2-372, H3K9me3 peptide, LANCE TR-FRET;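 active = mean replicate inhibition above about 25%, with at least 55% of replicates also reaching it, limit read from the data, passing the limit was not always enough; inconclusive = only one of those two conditions met; inactive = neither condition met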
#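 material = GST-tagged GASC-1 (JMJD2C) catalytic fragment, aa 2-372 | amount = enzyme final amount 10 nM | medium = HEPES buffer, pH 7.5, plus ascorbate | also added = H3K9me3 peptide substrate, Fe(II), 2-oxoglutarate | dosing = single dose | times = 30 min demethylation and 1 h detection at room temperature | detection = LANCE TR-FRET | read-out basis = Fall in 671/618 emission ratio as inhibition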
# T cruzi growth-2 = inhibitors of T. cruzi proliferation; shares compounds with T cruzi growth-1; T. cruzi beta-gal in NIH3T3, GalScreen luminescence, 90 h; inhibition, % at 8.35 µM; 5,600 tested, 72% active; AID 651739;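 active = mean replicate inhibition above about 95% and at least 55% of replicates individually reaching it, limit read from the data; inconclusive = only one of the two criteria is met; inactive = neither criterion is met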
# T cruzi growth-3 = Trypanosoma cruzi proliferation inhibition. T. cruzi beta-gal in NIH3T3, GalScreen luminescence, 90 h. 5,600 tested, 21% active. shares compounds with T cruzi growth-1. inhibition, % at 2.09 µM;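 active = mean inhibition above about 95%, with at least 55% of replicates also reaching it, limit read from the data; inconclusive = meets just one of the two conditions; inactive = meets neither condition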;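 also: plate controls were neutral control median for no effect and positive control median for full effect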
# NIH3T3 tox = cytotoxicity in mouse NIH/3T3 fibroblasts. NIH/3T3 viability, CellTiter-Glo ATP luminescence, 90 h. cytotoxicity (signal decrease), % at 8.35 µM. 5,600 tested, 14% active. shares compounds with T cruzi growth-1;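 active = mean signal decrease across replicates above about 35% based on untreated-well scatter, with enough replicates individually passing, limit read from the data; inconclusive = no rule stated though some were filed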;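 also: 0% = median of neutral control wells and 100% = median of positive control wells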
# 3T3 cytotox 2 = kills mouse NIH/3T3 fibroblasts; NIH/3T3 viability, CellTiter-Glo ATP luminescence, 90 h; 5,600 tested, 56% active; shares compounds with T cruzi growth-1; AID 651744; inhibition, % at 24.9 µM;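 active = mean loss of cell viability signal at or above a set limit, and enough replicates individually reaching it; inconclusive = meets only the mean limit or only the replicate share; inactive = meets neither condition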;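 also: 0% = median of neutral control wells and 100% = median of positive control wells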
# The depositor's hits bear a star; ? = inconclusive; / = no result given.
SMILES,T cruzi growth-1,IDH1 mut inh,GASC1 inh,T cruzi growth-2,T cruzi growth-3,NIH3T3 tox,3T3 cytotox 2
COCC(=O)N(C)C[C@H]1Oc2cc(-c3ccccc3F)ccc2S(=O)(=O)N([C@H](C)CO)C[C@H]1C,/,-0.1,4.1,/,/,/,/
O=S(=O)(Cc1ccccc1)N1CCCCN2[C@H](CO)[C@H](c3ccc(C#Cc4ccccc4)cc3)[C@@H]2C1,106.2*,/,-2.8,103.5*,107.9*,18.2,65.9*
CCOC(=O)Cn1c(=O)c2cnc3c(c(C)nn3C)c2n1C,/,-1.4,/,/,/,/,/
O=C(C[C@H]1CC[C@H]2[C@@H](COC[C@H](O)CN2C(=O)Nc2ccc(Cl)c(Cl)c2)O1)NCc1ccccc1,51.3,/,0.5,/,/,/,/
COc1ccccc1-c1ccc([C@@H]2[C@@H](C#N)N(C(=O)NC(C)C)[C@@H]2CO)cc1,99.3*,0.0,-0.9,95.9*,36.7,5.7,38.2*
COc1ccc(NC(=O)N(C)C[C@H]2OCCCC[C@H](C)Oc3ccc(NC(=O)Nc4ccc(C(F)(F)F)cc4)cc3C(=O)N([C@H](C)CO)C[C@@H]2C)cc1,?,0.6,-0.3,/,/,/,/
CC(C)NC(=O)Nc1ccc2c(c1)C(=O)N([C@@H](C)CO)C[C@H](C)[C@@H](CN(C)S(=O)(=O)c1ccc(Cl)cc1)OCCCC[C@H](C)O2,76.3,/,-1.0,/,/,/,/
COCCN(C[C@H]1N[C@H](CO)[C@@H]1c1ccc(-c2cccc(F)c2)cc1)C(C)=O,86.6,/,-0.1,/,/,/,/
O=C(Nc1ccccc1F)N1CCCCN2[C@H](CO)[C@@H](c3ccc(-c4cccnc4)cc3)[C@@H]2C1,55.0,/,0.5,/,/,/,/
CO[C@@H]1CN(C)C(=O)c2ccc(NS(=O)(=O)c3ccc(Cl)cc3)cc2OC[C@H](C)NC[C@H]1C,-16.9,0.2,-0.7,/,/,/,/
COC(=O)c1c(C)oc2ccc(N(C(=O)c3ccncc3)S(=O)(=O)c3ccc(F)cc3C)cc12,/,0.4,/,/,/,/,/
O=C(C1CCCC1)N1CCCCN2[C@H](CO)[C@H](c3ccc(C#CC4CC4)cc3)[C@H]2C1,113.3*,/,/,103.6*,78.8,3.7,36.7*
O=C(Nc1ccc(C(F)(F)F)cc1)Nc1ccc2c(c1)[C@H]1C[C@H](CC(=O)N3CCc4ccccc4C3)O[C@@H](CO)[C@H]1O2,140.5*,1.0,1.6,95.7*,87.0,4.4,102.6*
COc1ccc(S(=O)(=O)Nc2ccc3c(c2)CC(=O)N([C@H](C)CO)C[C@@H](C)[C@H](CN(C)S(=O)(=O)c2ccccc2)O3)cc1,27.2,-0.3,1.7,/,/,/,/
CCCNC(=O)C[C@H]1C[C@H]2c3cc(NC(=O)Nc4ccc(OC)cc4)ccc3O[C@H]2[C@H](CO)O1,37.1,0.1,-1.7,/,/,/,/
CCCNC(=O)C[C@@H]1CC[C@@H]2[C@H](COc3ccc(NC(=O)NCC)cc3C(=O)N2C)O1,51.2,/,-0.9,/,/,/,/
COc1ccc(-c2ccc([C@@H]3[C@@H](CO)N4CCCCN(C(=O)c5ccc6c(c5)OCO6)C[C@@H]34)cc2)cc1,114.9*,/,-1.0,97.8*,39.5,1.8,43.4*
O=C(C[C@H]1C=C[C@@H](NC(=O)C2CCOCC2)[C@H](CO)O1)NCc1ccccc1Cl,/,/,5.1,/,/,/,/
O=C(CN1CCOCC1)NCC[C@H]1CC[C@H](NC(=O)Cc2ccccn2)[C@@H](CO)O1,40.2,0.0,2.8,/,/,/,/
C[C@@H]1CN([C@H](C)CO)C(=O)c2cccc(NC(=O)Nc3ccc(F)cc3)c2O[C@@H]1CN(C)S(=O)(=O)c1cn(C)cn1,11.3,/,0.2,/,/,/,/
C[C@H]1CN([C@@H](C)CO)C(=O)c2cccc(NC(=O)c3cnccn3)c2O[C@@H]1CN(C)Cc1ccc(C(=O)Nc2ccccc2N)cc1,101.8*,/,0.3,110.8*,63.4,30.8,?
C[C@H](CO)N1C[C@H](C)[C@@H](CN(C)Cc2ccc(-c3ccccc3)cc2)Oc2ncc(C#CCN(C)C)cc2C1=O,?,/,4.8,108.0*,81.7,33.1,103.6*
C[C@@H]1CCCCO[C@@H](CN(C)C(=O)Nc2ccc(C(F)(F)F)cc2)[C@H](C)CN([C@H](C)CO)C(=O)c2cc(NC(=O)Nc3cccc4ccccc34)ccc2O1,99.9*,0.2,-1.3,107.1*,102.0*,-6.4,4.7
CCCN(C)C[C@H]1OCCCC[C@@H](C)Oc2ccc(NC(=O)NC(C)C)cc2C(=O)N([C@@H](C)CO)C[C@H]1C,8.8,3.5,0.3,/,/,/,/
CCCNC(=O)N(C)C[C@@H]1Oc2cc(C#Cc3cccc(F)c3)ccc2S(=O)(=O)N([C@H](C)CO)C[C@@H]1C,116.4*,-0.3,-0.1,110.6*,61.3,15.5,47.4*
SMILES,T cruzi growth-1,IDH1 mut inh,GASC1 inh,T cruzi growth-2,T cruzi growth-3,NIH3T3 tox,3T3 cytotox 2
OC[C@H]1Nc2ccc(C#Cc3ccc(F)cc3)cc2[C@@H]2[C@H]1CCN2Cc1ccc2c(c1)OCO2,?,/,0.6,102.7*,97.3*,40.4*,103.5*
COc1ccccc1-c1ccc([C@H]2[C@@H](CO)N3CCCCN(C(=O)c4cccnc4)C[C@@H]23)cc1,88.4,/,-1.3,/,/,/,/
CN1C(=O)c2cc(NC(=O)C3CC3)ccc2OC[C@@H]2O[C@@H](CC(=O)NCCN3CCCC3)CC[C@H]21,27.7,/,0.5,/,/,/,/
COc1ccc(C#Cc2ccc([C@H]3[C@@H](CO)N4CCCCN(C(=O)Nc5cccc(F)c5)C[C@H]34)cc2)cc1,66.1,/,-3.4,/,/,/,/
Cc1noc(C)c1S(=O)(=O)N(C)C[C@@H]1OCCCC[C@@H](C)Oc2ccc(NC(=O)Nc3ccccc3)cc2C(=O)N([C@@H](C)CO)C[C@@H]1C,/,1.1,0.3,/,/,/,/
C[C@@H]1CCCCO[C@@H](CN(C)CC2CC2)[C@H](C)CN([C@@H](C)CO)C(=O)c2cc(NC(=O)Nc3ccc(F)cc3)ccc2O1,102.7*,4.9,-0.2,87.2,-45.3,-16.1,-21.4
COc1ccc(C#Cc2ccc3c(c2)O[C@H](CN(C)S(=O)(=O)c2ccccc2F)[C@@H](C)CN([C@@H](C)CO)S3(=O)=O)cc1,/,0.3,-6.2,/,/,/,/
C[C@H](CO)N1C[C@H](C)[C@H](CN(C)Cc2ccccn2)Oc2cc(Br)ccc2S1(=O)=O,-9.0,-2.0,3.3,/,/,/,/
O=C(C1CCCC1)N1CCCCN2[C@H](C1)[C@@H](c1ccc(C#CC3(O)CCCC3)cc1)[C@@H]2CO,70.1,/,/,/,/,/,/
COc1ccc(-c2ccc([C@@H]3[C@@H](CO)N(C(=O)NC(C)C)[C@H]3C#N)cc2)cc1,88.3,/,-1.6,/,/,/,/
Cc1ccccc1S(=O)(=O)N1CCCCN2[C@H](CO)[C@@H](c3ccc(-c4cccnc4)cc3)[C@H]2C1,39.2,/,-1.3,/,/,/,/

# High-throughput results (PubChem)
